Blank lines part the entries; values can stand above or below the molecule they belong to. Calls of active or inactive are those of the source. The rule behind the calls is not given here.
How the values were obtained:
CDK8/Cyclin C = CDK8/Cyclin C (Homo sapiens, UniProt P49336); assay: Inhibition of CDK8/cyclin C (unknown origin) using RBER-IRStide as substrate incubated for 60 mins in presence of [gamma33P]ATP by scintillation counting method; type: protein-complex assay
MV4-11 = assay: Growth inhibition of human MV4-11 cells after 72 hrs by resazurin staining based assay; type: functional
Outline: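 MV4-11 leukaemia cells grown in medium with 10% FBS at 37 °C, 5% CO2. Growth was read by a 72-h resazurin viability assay. GI50 was obtained by nonlinear regression and reported as mean ± standard deviation of at least two replicates.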

[1] = biological target: Glycogen synthase kinase-3 beta (Homo sapiens, UniProt P49841); assay: Inhibition of human GSKbeta H350L mutant (2 to 3nd residues) using YRRAAVPPSPSLSRHSSPHQS(p) EDEEE as substrate incubated for 40 mins in presence of [gamma-33P]-ATP by scintillation counting method
Glycogen synthase kinase-3 beta, sequence (P49841 whole entry): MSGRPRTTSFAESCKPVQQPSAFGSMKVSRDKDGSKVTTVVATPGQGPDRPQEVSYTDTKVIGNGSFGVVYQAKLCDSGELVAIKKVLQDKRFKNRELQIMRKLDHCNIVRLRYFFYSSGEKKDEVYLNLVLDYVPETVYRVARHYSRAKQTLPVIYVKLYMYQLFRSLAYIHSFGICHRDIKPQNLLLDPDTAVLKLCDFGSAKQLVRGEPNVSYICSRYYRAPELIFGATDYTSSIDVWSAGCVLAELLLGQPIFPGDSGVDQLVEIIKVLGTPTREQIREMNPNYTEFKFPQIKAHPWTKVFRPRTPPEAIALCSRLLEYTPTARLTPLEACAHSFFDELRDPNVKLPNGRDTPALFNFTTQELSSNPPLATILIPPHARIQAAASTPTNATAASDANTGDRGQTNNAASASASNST
Outline: (§1)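 Outsourced radioisotope (HotSpot) kinase assay run by a contract lab, with ATP at the kinase's Km(ATP). The IC50 was converted to an apparent Ki by the Cheng-Prusoff equation, Ki = IC50/(1+[ATP]/Km(ATP)), using the experimentally determined Km(ATP).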

[2] = biological target: CDK18/Cyclin Y (Homo sapiens) (UniProt Q07002+Q8ND76); assay: Inhibition of CDK18/Cyclin Y (unknown origin) at 1 uM; type: protein-complex assay
Outline: (§2)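 Residual activity of each kinase with compound at 1 µM, measured in a contracted radioisotope-based kinase profiling assay and expressed as % kinase activity remaining.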

MDA-MB-453 = assay: Growth inhibition human MDA-MB-453 cells after 72 hrs by resazurin or MTT assay; type: functional
Outline: (§3)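 Tumour cell lines kept in RPMI-1640, DMEM or MEM with 10% FBS at 37 °C, 5% CO2, mycoplasma-free. Exposure lasted 72 h. Viability was read by MTT for adherent solid-tumour lines and by resazurin for suspension leukaemia lines. GI50 came from nonlinear regression, given as mean ± standard deviation of at least two replicates unless stated otherwise.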

MCF7 = assay: Growth inhibition human MCF7 cells after 72 hrs by resazurin or MTT assay; type: functional; outline: as §3
[3] = biological target: T1, Protein kinase C theta type (Homo sapiens, UniProt Q04759); assay: Inhibition of human full length PKCtheta at 1 uM using histone H1 as substrate incubated for 40 mins in presence of [gamma-33P]-ATP by scintillation counting method relative to control
Outline: (§4)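 Single-point screen of residual kinase activity (%) at 1 µM compound. Run as a contract radiometric [γ-33P]-ATP kinase assay, either the KinaseProfiler service or the HotSpot assay. ATP was set at the experimentally determined Km(ATP) of each kinase.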
Target sequence in this assay (Q04759 whole entry, looked up): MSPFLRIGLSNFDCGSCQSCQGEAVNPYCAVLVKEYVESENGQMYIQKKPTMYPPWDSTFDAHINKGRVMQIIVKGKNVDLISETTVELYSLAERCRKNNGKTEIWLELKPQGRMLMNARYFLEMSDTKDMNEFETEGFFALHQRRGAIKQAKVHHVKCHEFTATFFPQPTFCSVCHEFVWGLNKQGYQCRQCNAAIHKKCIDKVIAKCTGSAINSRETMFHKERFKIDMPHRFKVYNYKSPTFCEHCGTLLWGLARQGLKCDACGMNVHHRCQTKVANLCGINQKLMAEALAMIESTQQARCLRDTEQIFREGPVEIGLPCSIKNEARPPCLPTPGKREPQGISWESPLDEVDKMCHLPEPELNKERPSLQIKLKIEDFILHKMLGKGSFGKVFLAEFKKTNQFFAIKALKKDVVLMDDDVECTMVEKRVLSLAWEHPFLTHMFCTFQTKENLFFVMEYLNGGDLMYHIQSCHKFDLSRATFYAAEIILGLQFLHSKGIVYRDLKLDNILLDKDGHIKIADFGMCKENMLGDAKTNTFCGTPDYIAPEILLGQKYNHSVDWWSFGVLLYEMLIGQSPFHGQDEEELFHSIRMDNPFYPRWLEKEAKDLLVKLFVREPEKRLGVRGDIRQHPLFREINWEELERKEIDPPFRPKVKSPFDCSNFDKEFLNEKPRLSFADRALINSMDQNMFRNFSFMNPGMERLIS

[4] = biological target: CDK2/Cyclin A2 (Homo sapiens) (UniProt P24941+P20248); assay: Inhibition of CDK2/cyclin-A (unknown origin) at 1 uM; type: protein-complex assay; outline: as §2
[5] = biological target: T2, Cyclin-dependent kinase 5/CDK5 activator 1 (Homo sapiens) (UniProt Q00535+Q15078); assay: Inhibition of CDK5/p25 (unknown origin) at 1 uM; type: protein-complex assay; outline: as §2
T2 sequence (Q00535 whole entry): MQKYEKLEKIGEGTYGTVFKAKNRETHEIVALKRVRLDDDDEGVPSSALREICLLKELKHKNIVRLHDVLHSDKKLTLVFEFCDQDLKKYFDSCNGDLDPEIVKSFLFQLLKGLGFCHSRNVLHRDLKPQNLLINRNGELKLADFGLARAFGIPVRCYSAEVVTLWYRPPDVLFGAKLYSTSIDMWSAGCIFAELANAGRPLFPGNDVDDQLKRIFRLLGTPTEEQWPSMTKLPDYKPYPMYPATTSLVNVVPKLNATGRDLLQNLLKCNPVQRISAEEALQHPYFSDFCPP
T2 sequence (Q15078 99-307 partner limits assumed): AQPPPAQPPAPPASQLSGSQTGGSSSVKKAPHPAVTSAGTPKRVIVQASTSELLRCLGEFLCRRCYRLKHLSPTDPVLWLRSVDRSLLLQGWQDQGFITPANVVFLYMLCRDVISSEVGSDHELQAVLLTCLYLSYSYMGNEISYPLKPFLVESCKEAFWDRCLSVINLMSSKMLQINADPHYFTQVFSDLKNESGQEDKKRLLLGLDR

[6] = tested on: Glycogen synthase kinase-3 alpha (Homo sapiens), P49840 [UNDEFINED MUTATION]; assay: Inhibition of human GSKalpha S449A mutant (2 to 3nd residues) at 1 uM using YRRAAVPPSPSLSRHSSPHQS(p) EDEEE as substrate incubated for 40 mins in presence of [gamma-33P]-ATP by scintillation counting method relative to control; outline: as §4
Glycogen synthase kinase-3 alpha (Homo sapiens), P49840 [UNDEFINED MUTATION], sequence (P49840 whole entry, looked up, stated change not applied): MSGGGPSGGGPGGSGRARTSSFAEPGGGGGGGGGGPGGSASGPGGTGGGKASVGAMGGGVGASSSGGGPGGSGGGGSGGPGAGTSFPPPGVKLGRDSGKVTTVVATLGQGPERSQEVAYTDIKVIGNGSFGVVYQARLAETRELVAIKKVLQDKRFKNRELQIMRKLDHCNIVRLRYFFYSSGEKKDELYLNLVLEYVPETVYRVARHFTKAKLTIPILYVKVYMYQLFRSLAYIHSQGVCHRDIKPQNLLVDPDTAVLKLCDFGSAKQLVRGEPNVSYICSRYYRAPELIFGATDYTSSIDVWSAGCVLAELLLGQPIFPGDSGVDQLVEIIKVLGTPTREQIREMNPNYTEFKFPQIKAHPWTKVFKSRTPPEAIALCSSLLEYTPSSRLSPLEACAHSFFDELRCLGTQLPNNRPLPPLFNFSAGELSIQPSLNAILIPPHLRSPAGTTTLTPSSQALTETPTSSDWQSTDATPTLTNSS

A2780 = assay: Growth inhibition human A2780 cells after 72 hrs by resazurin or MTT assay; type: functional; outline: as §3
[7] = biological target: Cyclin-Y/Cyclin-dependent kinase 16 (Homo sapiens) (UniProt Q00536+Q8ND76); assay: Inhibition of CDK16/Cyclin Y (unknown origin) at 1 uM; type: protein-complex assay; outline: as §2
[8] = biological target: Cyclin-dependent kinase 14/Cyclin-Y (Homo sapiens) (UniProt O94921+Q8ND76); assay: Inhibition of CDK14/Cyclin Y (unknown origin) at 1 uM; type: protein-complex assay; outline: as §2
[9] = biological target: CDK6/cyclin D3 (Homo sapiens) (UniProt P30281+Q00534); assay: Inhibition of CDK6/cyclin-D3 (unknown origin) at 1 uM; type: protein-complex assay; outline: as §2
[10] = Inhibition of CYP4501A in human liver microsomes using ethoxyresorufin O-deethylation as substrate by LC-MS/MS analysis
[11] = biological target: CDK7/Cyclin H/MNAT1 (Homo sapiens) (UniProt P51946+P50613+P51948); assay: Inhibition of CDK7/cyclin H/MNAT1 (unknown origin) at 1 uM; type: protein-complex assay; outline: as §2
U-937 = assay: Growth inhibition human U-937 cells after 72 hrs by resazurin or MTT assay; type: functional; outline: as §3
[12] = biological target: T2, Cyclin-dependent kinase 5/CDK5 activator 1 (Homo sapiens); assay: Inhibition of CDK5/p35 (unknown origin) at 1 uM; type: protein-complex assay; outline: as §2
[13] = biological target: CDK3/Cyclin E (Homo sapiens) (UniProt P24864+Q00526); assay: Inhibition of CDK3/cyclin-E (unknown origin) at 1 uM; type: protein-complex assay; outline: as §2
CDK3/Cyclin E (Homo sapiens), sequence (P24864 whole entry, looked up): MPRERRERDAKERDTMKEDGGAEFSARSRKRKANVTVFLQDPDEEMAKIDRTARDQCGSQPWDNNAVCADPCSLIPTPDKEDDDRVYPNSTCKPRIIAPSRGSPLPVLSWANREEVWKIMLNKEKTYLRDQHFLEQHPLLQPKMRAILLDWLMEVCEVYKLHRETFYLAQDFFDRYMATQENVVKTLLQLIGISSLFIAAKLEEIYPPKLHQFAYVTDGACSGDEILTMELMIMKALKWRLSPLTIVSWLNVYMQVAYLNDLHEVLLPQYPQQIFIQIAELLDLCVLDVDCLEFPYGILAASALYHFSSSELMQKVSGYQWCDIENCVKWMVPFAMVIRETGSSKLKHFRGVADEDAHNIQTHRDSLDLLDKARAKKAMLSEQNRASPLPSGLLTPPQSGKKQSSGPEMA
CDK3/Cyclin E (Homo sapiens), sequence (Q00526 whole entry, looked up): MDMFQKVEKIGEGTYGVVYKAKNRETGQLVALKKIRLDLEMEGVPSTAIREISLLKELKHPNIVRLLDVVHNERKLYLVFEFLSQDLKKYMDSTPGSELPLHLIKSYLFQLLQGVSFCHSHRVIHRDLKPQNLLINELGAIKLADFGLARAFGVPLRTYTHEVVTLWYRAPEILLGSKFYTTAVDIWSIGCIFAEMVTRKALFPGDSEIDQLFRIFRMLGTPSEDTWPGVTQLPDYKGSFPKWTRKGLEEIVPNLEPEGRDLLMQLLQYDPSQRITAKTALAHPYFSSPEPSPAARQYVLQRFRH

T47D = assay: Growth inhibition human T47D cells after 72 hrs by resazurin or MTT assay; type: functional; outline: as §3
PANC-1 = assay: Growth inhibition human PANC-1 cells after 72 hrs by resazurin or MTT assay; type: functional; outline: as §3
HCT-116 = assay: Growth inhibition human HCT-116 cells after 72 hrs by resazurin or MTT assay; type: functional; outline: as §3
[14] = biological target: Cyclin-dependent kinase 1/cyclin B1 (Homo sapiens) (UniProt P06493+P14635); assay: Inhibition of CDK1/cyclin-B (unknown origin) at 1 uM relative to control; type: protein-complex assay; outline: as §2
Cyclin-dependent kinase 1/cyclin B1 (Homo sapiens), sequence (P06493 whole entry, looked up): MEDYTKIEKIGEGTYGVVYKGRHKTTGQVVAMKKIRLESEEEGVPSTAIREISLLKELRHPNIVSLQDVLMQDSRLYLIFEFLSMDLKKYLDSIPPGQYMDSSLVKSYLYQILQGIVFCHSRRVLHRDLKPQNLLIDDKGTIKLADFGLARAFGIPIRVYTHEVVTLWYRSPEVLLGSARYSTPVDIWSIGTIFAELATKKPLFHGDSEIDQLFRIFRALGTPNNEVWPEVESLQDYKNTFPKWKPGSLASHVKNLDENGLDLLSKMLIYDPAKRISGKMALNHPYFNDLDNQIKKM
Cyclin-dependent kinase 1/cyclin B1 (Homo sapiens), sequence (P14635 whole entry, looked up): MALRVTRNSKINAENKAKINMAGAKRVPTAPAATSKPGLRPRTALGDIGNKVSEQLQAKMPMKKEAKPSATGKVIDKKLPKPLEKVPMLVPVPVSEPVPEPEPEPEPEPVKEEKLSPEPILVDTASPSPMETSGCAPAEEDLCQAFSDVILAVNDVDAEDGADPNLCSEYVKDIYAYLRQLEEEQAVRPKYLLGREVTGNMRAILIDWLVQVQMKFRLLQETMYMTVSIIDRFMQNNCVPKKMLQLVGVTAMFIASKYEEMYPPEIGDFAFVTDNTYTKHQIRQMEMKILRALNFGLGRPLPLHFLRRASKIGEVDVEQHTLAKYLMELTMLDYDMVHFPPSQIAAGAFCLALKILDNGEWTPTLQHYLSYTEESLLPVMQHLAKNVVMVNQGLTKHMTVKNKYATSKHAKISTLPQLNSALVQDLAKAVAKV

[15] = biological target: Glycogen synthase kinase-3 alpha (Homo sapiens, UniProt P49840); assay: Inhibition of human GSKalpha S449A mutant (2 to 3nd residues) using YRRAAVPPSPSLSRHSSPHQS(p) EDEEE as substrate incubated for 40 mins in presence of [gamma-33P]-ATP by scintillation counting method; outline: as §1
Glycogen synthase kinase-3 alpha, sequence (P49840 whole entry): as the sequence (P49840 whole entry, looked up, stated change not applied) above

COLO 205 = assay: Growth inhibition human COLO 205 cells after 72 hrs by resazurin or MTT assay; type: functional; outline: as §3
[16] = biological target: Cyclin-dependent kinase 4/cyclin D1 (Homo sapiens) (UniProt P11802+P24385); assay: Inhibition of CDK4/cyclin-D1 (unknown origin) at 1 uM; type: protein-complex assay; outline: as §2
[17] = Growth inhibition human WI38 cells after 72 hrs by resazurin or MTT assay; type: cell-based; details: WI-38 cells
MOLM-13 = assay: Growth inhibition human MOLM-13 cells after 72 hrs by resazurin or MTT assay; type: functional; outline: as §3
HT-29 = assay: Growth inhibition human HT-29 cells after 72 hrs by resazurin or MTT assay; type: functional; outline: as §3
[18] = biological target: T1, Protein kinase C theta type; assay: Inhibition of human full length PKCtheta using histone H1 as substrate incubated for 40 mins in presence of [gamma-33P]-ATP by scintillation counting method
Outline: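 IC50 measured in a contracted radiometric kinase assay with ATP at the experimentally determined Km(ATP) of each kinase. Apparent Ki was derived by Cheng-Prusoff: Ki = IC50/(1+[ATP]/Km(ATP)).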
Target sequence in this assay (Q04759 whole entry): as the sequence (Q04759 whole entry, looked up) above

MDA-MB-231 = assay: Growth inhibition human MDA-MB-231 cells after 72 hrs by resazurin or MTT assay; type: functional; outline: as §3
[19] = biological target: CDK9/cyclin T1 (Homo sapiens) (UniProt O60563+P50750); assay: Inhibition of CDK9/Cyclin T1 (unknown origin) at 1 uM relative to control; type: protein-complex assay; outline: as §2
[20] = biological target: CDK17/Cyclin-Y (Homo sapiens) (UniProt Q00537+Q8ND76); assay: Inhibition of CDK17/Cyclin Y (unknown origin) at 1 uM; type: protein-complex assay; outline: as §2
[21] = tested on: Glycogen synthase kinase-3 beta (Homo sapiens), P49841 [UNDEFINED MUTATION]; assay: Inhibition of human GSKbeta H350L mutant (2 to 3nd residues) at 1 uM using YRRAAVPPSPSLSRHSSPHQS(p) EDEEE as substrate incubated for 40 mins in presence of [gamma-33P]-ATP by scintillation counting method relative to control; outline: as §4
Glycogen synthase kinase-3 beta (Homo sapiens), P49841 [UNDEFINED MUTATION], sequence (P49841 whole entry, looked up, stated change not applied): as the sequence (P49841 whole entry) above

CDK8/Cyclin C, sequence (P49336 whole entry): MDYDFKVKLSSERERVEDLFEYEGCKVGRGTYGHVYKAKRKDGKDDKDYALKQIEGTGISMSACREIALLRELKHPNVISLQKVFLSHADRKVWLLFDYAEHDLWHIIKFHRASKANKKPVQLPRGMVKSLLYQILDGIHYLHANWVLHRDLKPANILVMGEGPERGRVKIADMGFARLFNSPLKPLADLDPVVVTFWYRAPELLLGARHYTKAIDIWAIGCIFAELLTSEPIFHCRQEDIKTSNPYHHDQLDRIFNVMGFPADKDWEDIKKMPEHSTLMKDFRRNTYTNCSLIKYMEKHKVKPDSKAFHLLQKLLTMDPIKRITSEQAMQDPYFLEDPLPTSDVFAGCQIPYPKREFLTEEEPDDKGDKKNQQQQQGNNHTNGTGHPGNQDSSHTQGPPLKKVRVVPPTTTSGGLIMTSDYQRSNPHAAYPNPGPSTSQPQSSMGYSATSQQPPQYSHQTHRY
CDK8/Cyclin C, sequence (P24863 whole entry, further chain): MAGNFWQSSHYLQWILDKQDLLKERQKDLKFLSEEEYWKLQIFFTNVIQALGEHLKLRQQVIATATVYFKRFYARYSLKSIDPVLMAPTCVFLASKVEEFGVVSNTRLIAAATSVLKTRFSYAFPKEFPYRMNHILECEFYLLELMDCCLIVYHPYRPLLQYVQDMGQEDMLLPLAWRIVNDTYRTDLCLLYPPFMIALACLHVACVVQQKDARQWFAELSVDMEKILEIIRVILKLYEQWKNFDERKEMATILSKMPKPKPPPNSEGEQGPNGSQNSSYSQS

SMILES: O=C1NCCC12CCN(c1c(Cl)cncc1-c1cccc3ccncc13)CC2
Ki (CDK8/Cyclin C): 3.14 µM | GI50 (MV4-11): 64.2 µM

SMILES: O=C1NCCC12CCN(c1c(Cl)cncc1-c1cc3ccccc3s1)CC2
Ki [1]: 0.018 µM | inhibition [2]: inactive | GI50 (MDA-MB-453): 17.4 µM | GI50 (MCF7): > 50 µM | inhibition [3]: > 50% | inhibition [4]: inactive | inhibition [5]: inactive | inhibition [6]: > 50% | GI50 (A2780): 17.6 µM | inhibition [7]: inactive | inhibition [8]: inactive | inhibition [9]: inactive | IC50 [10]: 16.6 µM | inhibition [11]: inactive | GI50 (U-937): 2.69 µM | inhibition [12]: inactive | inhibition [13]: inactive | GI50 (T47D): 17.9 µM | GI50 (PANC-1): > 50 µM | GI50 (HCT-116): 42.7 µM | inhibition [14]: inactive | Ki [15]: 0.043 µM | GI50 (COLO 205): > 50 µM | Ki (CDK8/Cyclin C): 0.014 µM | inhibition [16]: inactive | GI50 at 72 h [17]: 35 µM | GI50 (MOLM-13): 5.81 µM | GI50 (HT-29): 29.3 µM | GI50 (MV4-11): 0.58 µM | Ki [18]: 0.134 µM | GI50 (MDA-MB-231): 34.2 µM | inhibition [19]: inactive | inhibition [20]: inactive | inhibition [21]: > 50%

SMILES: Cn1ncc2cc(Nc3cncc(Cl)c3N3CCC4(CCNC4=O)CC3)ccc21
Ki (CDK8/Cyclin C): 0.67 µM | GI50 (MV4-11): 1.71 µM

SMILES: CC(C)(C)OC(=O)N1CCC(n2cc(-c3cncc(Cl)c3N3CCC4(CCNC4=O)CC3)cn2)CC1
Ki (CDK8/Cyclin C): 0.7 µM | GI50 (MV4-11): 12.2 µM

SMILES: O=C1NCCC12CCN(c1c(Cl)cncc1-c1cn(S(=O)(=O)c3ccccc3)c3ncccc13)CC2
Ki (CDK8/Cyclin C): 1.3 µM | GI50 (MV4-11): 40.2 µM

SMILES: O=C1NCCC12CCN(c1c(Cl)cncc1-c1cn(S(=O)(=O)c3ccccc3)c3ccccc13)CC2
Ki (CDK8/Cyclin C): 0.645 µM | GI50 (MV4-11): 28.4 µM

Continued by falling Ki (CDK8/Cyclin C), values first:

Ki (CDK8/Cyclin C): 0.458 µM | GI50 (MV4-11): 27.7 µM
SMILES: Cn1ncc2c(-c3cncc(Cl)c3N3CCC4(CCNC4=O)CC3)cccc21

Ki (CDK8/Cyclin C): 0.156 µM | GI50 (MV4-11): 6.84 µM
SMILES: O=C1NCCC12CCN(c1c(Cl)cncc1-c1cc3ccccc3[nH]1)CC2

Ki (CDK8/Cyclin C): 0.052 µM | GI50 (MV4-11): 62.3 µM
SMILES: O=C1NCCC12CCN(c1c(Cl)cncc1-c1cccc3cnccc13)CC2

Ki (CDK8/Cyclin C): 0.052 µM | GI50 (MV4-11): 5.26 µM
SMILES: Cn1cc2c(-c3cncc(Cl)c3N3CCC4(CCNC4=O)CC3)cccc2n1

Ki (CDK8/Cyclin C): 0.048 µM | GI50 (MV4-11): 29.2 µM
SMILES: O=C1NCCC12CCN(c1c(Cl)cncc1-c1coc3ccccc13)CC2

Ki (CDK8/Cyclin C): 0.024 µM | GI50 (MV4-11): 6.35 µM
SMILES: O=C1NCCC12CCN(c1c(Cl)cncc1-c1cccc3c1sc1ccccc13)CC2

Ki (CDK8/Cyclin C): 0.022 µM | GI50 (MV4-11): 0.71 µM
SMILES: Cc1ccc(-c2cncc(Cl)c2N2CCC3(CCNC3=O)CC2)c2ccccc12

Ki (CDK8/Cyclin C): 0.021 µM | GI50 (MV4-11): 0.35 µM
SMILES: O=C1NCCC12CCN(c1c(Cl)cncc1-c1csc3ccccc13)CC2

Ki (CDK8/Cyclin C): 0.016 µM | GI50 (MV4-11): 6.68 µM
SMILES: O=C1NCCC12CCN(c1c(Cl)cncc1-c1cccc3c1oc1ccccc13)CC2
